In ChEMBL document CHEMBL3526062, “Role of human UDP-glucuronosyltransferases in the biotransformation of the triazoloacridinone and imidazoacridinone antitumor agents C-1305 and C-1311: highly selective substrates for UGT1A10” (Drug Metab Dispos, 2012):

How the values were obtained:
Format in all cases: ADME
[1] = Drug metabolism in human jejunum microsomes assessed as glucuronidation activity at 0.1 mM for 60 mins in presence of 3 mM UDP-GlcUA; details: 1 h, 100 µM
Procedure, shortened: (§1)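 Microsomes from single donors (20 μg protein) incubated with 0.1 mM substrate and 3 mM UDP-GlcUA for 60 min at 37°C in Tris-HCl pH 7.4 buffer with 5 mM MgCl2, 5 mM saccharolactone and 2% DMSO. Glucuronide measured by HPLC; donor data summarized as box-and-whisker plots.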

[2] = molecular target: T1, UDP-glucuronosyltransferase 1A9 (Homo sapiens, UniProt O60656); assay: Drug metabolism assessed as human recombinant UGT1A9-mediated compound formation treated with C-1305 for 60 mins by ESI-MS/UV-vis spectroscopy in presence of 3 mM UDP-GlcUA; details: recombinant enzyme, 1 h
T1 sequence (O60656 whole entry): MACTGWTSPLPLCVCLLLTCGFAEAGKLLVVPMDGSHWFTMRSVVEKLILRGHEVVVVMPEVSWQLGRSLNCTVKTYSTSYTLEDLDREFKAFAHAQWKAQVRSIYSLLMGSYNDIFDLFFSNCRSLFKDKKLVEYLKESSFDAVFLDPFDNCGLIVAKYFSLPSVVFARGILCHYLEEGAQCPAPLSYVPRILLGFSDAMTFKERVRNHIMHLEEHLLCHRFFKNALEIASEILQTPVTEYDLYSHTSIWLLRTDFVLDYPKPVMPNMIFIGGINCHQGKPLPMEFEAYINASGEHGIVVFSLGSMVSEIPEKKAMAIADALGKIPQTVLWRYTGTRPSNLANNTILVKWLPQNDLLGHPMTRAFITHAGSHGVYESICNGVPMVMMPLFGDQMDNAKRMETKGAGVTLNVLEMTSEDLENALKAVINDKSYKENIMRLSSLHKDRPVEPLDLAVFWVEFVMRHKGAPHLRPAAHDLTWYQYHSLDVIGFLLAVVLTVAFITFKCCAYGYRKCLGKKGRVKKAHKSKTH
Procedure, shortened: (§2)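 Recombinant human UGT1A1 or UGT1A9 (5 μg protein), or single-donor human liver or intestinal microsomes (20 μg), incubated in Tris-HCl pH 7.4 with 5 mM MgCl2, 5 mM saccharolactone, 2% DMSO and 100 or 200 μM substrate. Started with UDP-GlcUA, 60 min at 37°C, in triplicate. Product identified by HPLC with positive-ion ESI-MS and UV/Vis spectra, and confirmed by β-glucuronidase hydrolysis.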

[3] = Drug metabolism in human small intestine microsomes assessed as glucuronidation activity at 0.1 mM for 60 mins in presence of 3 mM UDP-GlcUA; details: 1 h, 100 µM; procedure, shortened: as §1
[4] = tested on: Liver microsome; assay: Drug metabolism in human liver microsomes assessed as ratio of Vmax to Km for glucuronidation per mg of protein after 60 mins by Michaelis-Menten equation in presence of 3 mM UDP-GlcUA; details: 1 h
Procedure, shortened: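 Recombinant UGT membrane protein (5 μg; His-tagged UGT1A levels normalized by anti-His Western blot) or single-donor microsomes (20 μg) incubated with substrate 5–1000 μM and 3 mM UDP-GlcUA in […] pH 7.4, 5 mM MgCl2, 5 mM saccharolactone, 2% DMSO, 60 min, 37°C. Ethanol stop, centrifuged, HPLC-UV. Initial velocities fitted to Michaelis-Menten, Hill or substrate-inhibition models; three determinations.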

[5] = tested on: Liver microsome; assay: Drug metabolism in human liver microsomes assessed as metabolite formation treated with C-1305 for 60 mins by ESI-MS/UV-vis spectroscopy in presence of 3 mM UDP-GlcUA; details: 1 h; procedure, shortened: as §2
[6] = molecular target: T2, UDP-glucuronosyltransferase 1A7 (Homo sapiens, UniProt Q9HAW7); assay: Drug metabolism assessed as human recombinant UGT1A7-mediated compound formation treated with C-1305 for 60 mins by ESI-MS/UV-vis spectroscopy in presence of 3 mM UDP-GlcUA; details: recombinant enzyme, 1 h
T2 sequence (Q9HAW7 whole entry): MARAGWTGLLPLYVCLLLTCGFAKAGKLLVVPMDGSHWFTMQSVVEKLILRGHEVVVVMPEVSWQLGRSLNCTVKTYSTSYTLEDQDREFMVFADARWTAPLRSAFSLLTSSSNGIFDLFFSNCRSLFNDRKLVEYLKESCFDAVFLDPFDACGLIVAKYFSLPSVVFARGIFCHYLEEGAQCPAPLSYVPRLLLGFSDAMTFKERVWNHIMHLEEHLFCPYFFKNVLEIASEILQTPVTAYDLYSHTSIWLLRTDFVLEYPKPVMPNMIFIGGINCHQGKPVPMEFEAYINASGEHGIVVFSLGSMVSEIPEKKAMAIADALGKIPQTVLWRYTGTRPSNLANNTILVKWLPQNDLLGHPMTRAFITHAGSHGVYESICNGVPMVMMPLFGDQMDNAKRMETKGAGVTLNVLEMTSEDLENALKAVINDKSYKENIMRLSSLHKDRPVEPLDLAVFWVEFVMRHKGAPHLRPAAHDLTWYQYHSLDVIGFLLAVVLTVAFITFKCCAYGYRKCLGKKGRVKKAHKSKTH
Procedure, shortened: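 His-tagged recombinant human UGT expressed in baculovirus-infected insect cells, levels normalized by anti-His Western blot; 5 μg membrane protein incubated 60 min at 37°C in […] pH 7.4, 5 mM MgCl2, 5 mM saccharolactone, 2% DMSO, substrate 100 or 200 μM; started with UDP-GlcUA; ethanol stop, centrifuged; supernatant by reversed-phase HPLC-UV/ESI-MS; glucuronide confirmed by β-glucuronidase hydrolysis; triplicate.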

[7] = molecular target: T2, UDP-glucuronosyltransferase 1A7; assay: Activity of human recombinant UGT1A7 expressed in baculovirus-infected Sf9 cells assessed as glucuronidation activity per mg of protein at 100 to 200 uM after 60 mins in presence of 3 mM UDP-GlcUA; details: sf9, 1 h
Procedure, shortened: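 Screening: 5 μg recombinant UGT protein (His-tag levels normalized) in Tris-HCl pH 7.4, 5 mM MgCl2, 5 mM saccharolactone, 2% DMSO to permeabilize membranes. Substrate at 100 or 200 μM, added in water. Started with 3 mM UDP-GlcUA, 60 min at 37°C, stopped with ethanol, then centrifuged. Glucuronide quantified by reversed-phase C18 HPLC against the substrate response; triplicates.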

[8] = molecular target: T1, UDP-glucuronosyltransferase 1A9; assay: Activity of human recombinant UGT1A9 expressed in baculovirus-infected Sf9 cells assessed as enzyme-mediated glucuronidation per mg protein at 235 uM after 60 mins by Michaelis-Menten equation in presence of 3 mM UDP-GlcUA; details: sf9, 1 h
[9] = molecular target: T1, UDP-glucuronosyltransferase 1A9; assay: Drug metabolism assessed as human recombinant UGT1A9-mediated compound formation treated with C-1311 for 60 mins by ESI-MS/UV-vis spectroscopy in presence of 3 mM UDP-GlcUA; details: recombinant enzyme, 1 h

Row | Drug metabolism [2] | Drug metabolism [5] | Drug metabolism [6] | Structure (SMILES) | Drug metabolism [1] | Drug metabolism [3] | Vmax/Km [4] [µL/min] | Drug metabolism [7] [nmol/min/mg] | Drug metabolism [8] [nmol/min/mg] | Drug metabolism [9]
1 | metabolite_detected | metabolite_detected | metabolite_detected | CN(C)CCCNc1ccc2nnn3c4ccc(O)cc4c(=O)c1c23 | metabolite_detected | metabolite_detected | 5.4 | 0.2 | – | –
2 | – | – | – | CCN(CC)CCNc1ccc2ncn3c4ccc(O)cc4c(=O)c1c23 [C-1311] | metabolite_detected | metabolite_detected | 4 | 0.2 | 0.14 | metabolite_detected
